Measurements: ChEMBL document CHEMBL1144120, “In vitro evaluation of antifungal properties of phenylpropanoids and related compounds acting against dermatophytes” (1999)
Converted amounts (≈) assume the structure as drawn. The source made the active and inactive calls. The calls are words filed in the database; no cut-off is given here.

Tests used:
[1] = system: Saccharomyces cerevisiae; assay: Antifungal activity against Saccharomyces cerevisiae ATCC 9763 by agar dilution method; assay type: functional, organism-based
How it was run: (§1)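 Sabouraud chloramphenicol agar dilution in 96-well plates. Strains were grown on Sabouraud chloramphenicol agar slants for 48 h at 30 °C and suspended in sterile distilled water, adjusted to 10^6 viable cells/mL. DMSO stocks were serially two-fold diluted into the agar to give 0.10–50 µg/mL, with DMSO ≤2% final. 5 µL inoculum per well; incubated 24, 48 or 72 h at 30 °C per control growth; MIC recorded.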

[2] = system: Epidermophyton floccosum; assay: Antifungal activity against Epidermophyton floccosum C 114 by agar dilution method; assay type: functional
How it was run: (§2)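 Dermatophytes were tested by agar dilution on Sabouraud chloramphenicol agar in 96-well plates. DMSO stock solutions were serially two-fold diluted into the medium to give final concentrations of 0.10–50 µg/mL, with DMSO not exceeding 2%. Each well received 5 µL of spore suspension.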

[3] = system: Candida albicans; assay: Antifungal activity against Candida albicans ATCC 10231 by agar dilution method; assay type: functional, organism-based; how it was run: as §1
[4] = system: Trichophyton rubrum; assay: Antifungal activity against Trichophyton rubrum C 113 by agar dilution method; assay type: functional; how it was run: as §2
[5] = system: Trichophyton mentagrophytes; assay: Antifungal activity against Trichophyton mentagrophytes ATCC by agar dilution method; assay type: functional; how it was run: as §2
[6] = system: Nannizzia gypsea; assay: Antifungal activity against Microsporum gypseum C 115 by agar dilution method; assay type: functional; how it was run: as §2
[7] = system: Aspergillus fumigatus; assay: Antifungal activity against Aspergillus fumigatus ATCC 26934 by agar dilution method; assay type: functional, organism-based; how it was run: as §1
[8] = system: Microsporum canis; assay: Antifungal activity against Microsporum canis C 112 by agar dilution method; assay type: functional; how it was run: as §2
[9] = system: Trichophyton rubrum; assay: Antifungal activity against Trichophyton rubrum C 113 up to 50 ug/mL by agar dilution method; assay type: functional, organism-based; how it was run: as §2
[10] = system: Aspergillus niger; assay: Antifungal activity against Aspergillus niger ATCC 9029 by agar dilution method; assay type: functional, organism-based; how it was run: as §1
[11] = system: Cryptococcus neoformans; assay: Antifungal activity against Cryptococcus neoformans ATCC 32264 by agar dilution method; assay type: functional, organism-based; how it was run: as §1
[12] = system: Aspergillus flavus; assay: Antifungal activity against Aspergillus flavus ATCC 9170 by agar dilution method; assay type: functional, organism-based; how it was run: as §1
[13] = system: Trichophyton mentagrophytes; assay: Antifungal activity against Trichophyton mentagrophytes ATCC 9972 up to 50 ug/mL by agar dilution method; assay type: functional, organism-based; how it was run: as §2
[14] = system: Nannizzia gypsea; assay: Antifungal activity against Microsporum gypseum C 115 up to 50 ug/mL by agar dilution method; assay type: functional, organism-based; how it was run: as §2
[15] = system: Epidermophyton floccosum; assay: Antifungal activity against Epidermophyton floccosum C 114 up to 50 ug/mL by agar dilution method; assay type: functional, organism-based; how it was run: as §2

Row | SMILES | Activity [1] | MIC [2] | Activity [3] | MIC [4] | MIC [5] | MIC [6] | Activity [7] | MIC [8] | Activity [9] | Activity [10] | Activity [11] | Activity [12] | Activity [13] | Activity [14] | Activity [15]
1 | CC(C)C(O)c1ccc2ccccc2c1 (stereo not given) | inactive | 25 µg/mL (≈ 125 µM) | inactive | 12.5 µg/mL (≈ 62.4 µM) | 12.5 µg/mL (≈ 62.4 µM) | 25 µg/mL (≈ 125 µM) | inactive | 25 µg/mL (≈ 125 µM) | inactive | inactive | inactive | inactive | – | – | –
2 | CC(=O)N1CCN(c2ccc(OCC3COC(Cn4ccnc4)(c4ccc(Cl)cc4Cl)O3)cc2)CC1 (stereo not given) [KETOCONAZOLE] | inactive | 25 µg/mL (≈ 47 µM) | inactive | 15 µg/mL (≈ 28.2 µM) | 12.5 µg/mL (≈ 23.5 µM) | 6.25 µg/mL (≈ 11.8 µM) | inactive | 15 µg/mL (≈ 28.2 µM) | – | inactive | inactive | inactive | – | – | –
3 | CC(C)C(O)c1cc2ccccc2c2ccccc12 (stereo not given) | inactive | 10 µg/mL (≈ 39.9 µM) | inactive | 10 µg/mL (≈ 39.9 µM) | 6.25 µg/mL (≈ 25 µM) | 6.25 µg/mL (≈ 25 µM) | inactive | 6.25 µg/mL (≈ 25 µM) | – | inactive | inactive | inactive | – | – | –
4 | c1ccc2c(c1)ccc1ccccc12 [PHENANTHRENE] | inactive | > 50 µg/mL | inactive | > 50 µg/mL | > 50 µg/mL | > 50 µg/mL | inactive | > 50 µg/mL | – | inactive | inactive | inactive | – | – | –
5 | COc1ccc(C(=O)C(C)Cl)cc1OC (stereo not given) | inactive | 0.15 µg/mL (≈ 0.656 µM) | inactive | 10 µg/mL (≈ 43.7 µM) | 12.5 µg/mL (≈ 54.7 µM) | 12.5 µg/mL (≈ 54.7 µM) | inactive | 3.12 µg/mL (≈ 13.6 µM) | – | inactive | inactive | inactive | inactive | – | –
6 | C[C@@H]1[C@H](O)[C@@H](C)/C=C/C=C/C=C/C=C/C=C/C=C/C=C/[C@H](O[C@@H]2O[C@H](C)[C@@H](O)[C@H](N)[C@@H]2O)C[C@@H]2O[C@](O)(C[C@@H](O)C[C@@H](O)[C@H](O)CC[C@@H](O)C[C@@H](O)CC(=O)O[C@H]1C)C[C@H](O)[C@H]2C(=O)O [AMPHOTERICIN B] | inactive | 0.3 µg/mL (≈ 0.325 µM) | inactive | 25 µg/mL (≈ 27.1 µM) | 6.25 µg/mL (≈ 6.76 µM) | 6.25 µg/mL (≈ 6.76 µM) | inactive | > 50 µg/mL | – | inactive | inactive | inactive | – | – | –
7 | CC(Cl)C(=O)c1cc2ccccc2c2ccccc12 (stereo not given) | inactive | 15 µg/mL (≈ 55.8 µM) | inactive | 1.5 µg/mL (≈ 5.58 µM) | 3 µg/mL (≈ 11.2 µM) | 10 µg/mL (≈ 37.2 µM) | inactive | 3 µg/mL (≈ 11.2 µM) | inactive | inactive | inactive | inactive | inactive | inactive | inactive
8 | CC(C)C(=O)c1cc2ccccc2c2ccccc12 | inactive | 20 µg/mL (≈ 80.5 µM) | inactive | 20 µg/mL (≈ 80.5 µM) | 6.25 µg/mL (≈ 25.2 µM) | 20 µg/mL (≈ 80.5 µM) | inactive | 20 µg/mL (≈ 80.5 µM) | – | inactive | inactive | inactive | – | – | –
9 | c1ccc2ccccc2c1 [NAPHTHALENE] | inactive | > 50 µg/mL | inactive | > 50 µg/mL | > 50 µg/mL | > 50 µg/mL | inactive | > 50 µg/mL | – | inactive | inactive | inactive | – | – | –
